Assay results published in ChEMBL document CHEMBL2331476, “A novel semisynthetic flavonoid 7-O-galloyltaxifolin upregulates heme oxygenase-1 in RAW264.7 cells via MAPK/Nrf2 pathway” (J Med Chem, 2013).
The source made the active and inactive calls. The rule behind the calls is not given here.

How the values were obtained:
[1] = target: T1, Nuclear factor erythroid 2-related factor 2 (Mus musculus) (UniProt Q60795); assay: Activation of Nrf2 in mouse RAW264.7 cells assessed as induction of Hmox1 mRNA expression at 50 uM after 6 hrs by real-time PCR analysis in presence of PD98059; assay type: cell-based
T1 sequence (whole entry): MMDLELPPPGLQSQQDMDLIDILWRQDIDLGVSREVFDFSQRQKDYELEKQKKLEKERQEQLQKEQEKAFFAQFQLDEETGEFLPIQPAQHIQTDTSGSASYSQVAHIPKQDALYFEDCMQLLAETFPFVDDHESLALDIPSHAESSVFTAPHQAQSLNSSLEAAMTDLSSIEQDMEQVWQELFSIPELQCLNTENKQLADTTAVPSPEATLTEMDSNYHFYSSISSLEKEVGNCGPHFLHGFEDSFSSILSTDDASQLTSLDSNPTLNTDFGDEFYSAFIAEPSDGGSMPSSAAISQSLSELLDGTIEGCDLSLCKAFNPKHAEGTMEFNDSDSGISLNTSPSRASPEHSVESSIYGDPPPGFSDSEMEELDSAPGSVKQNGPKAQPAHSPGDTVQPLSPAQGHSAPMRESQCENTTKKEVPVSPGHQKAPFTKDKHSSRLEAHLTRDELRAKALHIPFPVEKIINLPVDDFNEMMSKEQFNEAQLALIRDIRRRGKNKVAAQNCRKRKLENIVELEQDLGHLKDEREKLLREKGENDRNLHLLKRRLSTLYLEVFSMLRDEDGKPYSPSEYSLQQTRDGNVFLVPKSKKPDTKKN
How it was run: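 Pretreatment 30 min with 0.1% DMSO, 15 μM PD98059, 15 μM SB203580 or 30 μM SP600125, then 50 μM agent for 6 h in serum-free medium. Hmox1 mRNA by TaqMan qPCR normalized to Gapdh, given as percent of agent-induced expression; mean ± SD of three experiments.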

[2] = target: Mitogen-activated protein kinase 8 (Mus musculus) (UniProt Q91Y86); assay: Activation of JNK1 in mouse RAW264.7 cells assessed as phosphorylation at Thr183/Tyr185 at 50 uM after 30 mins to 4 hrs by Western blotting analysis; assay type: cell-based; conditions: TDE = time-dependent effect
Mitogen-activated protein kinase 8 (Mus musculus), sequence (Q91Y86 whole entry): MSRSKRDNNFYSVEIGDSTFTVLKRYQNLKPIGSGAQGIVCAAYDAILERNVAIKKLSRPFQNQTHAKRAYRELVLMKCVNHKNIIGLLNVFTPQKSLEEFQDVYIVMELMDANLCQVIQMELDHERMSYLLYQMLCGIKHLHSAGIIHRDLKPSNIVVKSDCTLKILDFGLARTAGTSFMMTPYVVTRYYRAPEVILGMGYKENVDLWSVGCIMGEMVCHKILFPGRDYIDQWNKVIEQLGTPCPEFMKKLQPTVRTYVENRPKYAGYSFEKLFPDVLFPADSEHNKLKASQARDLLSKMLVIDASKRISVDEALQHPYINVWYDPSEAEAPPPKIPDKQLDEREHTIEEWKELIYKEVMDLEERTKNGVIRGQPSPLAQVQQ
How it was run: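 Serum-starved RAW264.7 cells exposed in serum-free medium for 30 min to 4 h; 5 μM anisomycin for 30 min as positive control. Whole-cell lysates (30 μg/lane) blotted for JNKs dually phosphorylated at Thr183/Tyr185 and total JNKs, chemiluminescent detection.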

[3] = target: T1, Nuclear factor erythroid 2-related factor 2 (Mus musculus); assay: Activation of Nrf2 in mouse RAW264.7 cells assessed as reduction of KEAP1 protein level at 50 uM after 3 hrs by Western blotting analysis; assay type: cell-based
How it was run: (§1)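 Whole-cell lysates (20 μg/lane) from serum-starved RAW264.7 cells given 10-50 μM for 6 h or 50 μM for 1-6 h in serum-free medium, 0.1% DMSO vehicle. Keap1 and actin detected by chemiluminescent Western blot; Keap1 band intensity normalized to actin, mean of three experiments.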

[4] = target: T1, Nuclear factor erythroid 2-related factor 2 (Mus musculus); assay: Activation of Nrf2 in mouse RAW264.7 cells assessed as reduction of KEAP1 protein level at 50 uM after 1 to 6 hr by Western blotting analysis; assay type: cell-based; conditions: TDE = time-dependent effect; how it was run: as §1
[5] = target: T1, Nuclear factor erythroid 2-related factor 2 (Mus musculus); assay: Activation of Nrf2 in mouse RAW264.7 cells assessed as nuclear accumulation at 50 uM after 1 hr by Western blotting analysis; assay type: cell-based
How it was run: (§2)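 Serum-starved RAW264.7 cells treated 30 min to 3 h (10-50 μM for 3 h, or 50 μM time course); 0.1% DMSO control, 50 μM quercetin positive control. Cytosolic fraction from hypotonic HEPES pH 7.9 buffer with 0.1% NP-40; nuclear fraction by 420 mM NaCl extraction. 30 μg/lane blotted for Nrf2 and actin; Nrf2/actin densitometry, mean of three experiments.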

[6] = target: T1, Nuclear factor erythroid 2-related factor 2 (Mus musculus); assay: Activation of Nrf2 in mouse RAW264.7 cells assessed as cytosolic accumulation at 25 uM after 3 hrs by Western blotting analysis; assay type: cell-based; how it was run: as §2
[7] = target: T1, Nuclear factor erythroid 2-related factor 2 (Mus musculus); assay: Activation of Nrf2 in mouse RAW264.7 cells assessed as upregulation of HO1 protein expression at 50 uM after 3 hrs by Western blotting analysis; assay type: cell-based
How it was run: (§3)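 HO-1 protein in whole-cell lysates (20 μg/lane) of serum-starved RAW264.7 cells after 6 h at 10-50 μM or 50 μM for 1-6 h in serum-free medium, 0.1% DMSO control. Chemiluminescent Western blot; HO-1 densitometry normalized to actin, mean of three experiments.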

[8] = target: T1, Nuclear factor erythroid 2-related factor 2 (Mus musculus); assay: Activation of Nrf2 in mouse RAW264.7 cells assessed as upregulation of HO1 protein expression at 10 to 50 uM after 6 hrs by Western blotting analysis; assay type: cell-based; how it was run: as §3
[9] = target: T1, Nuclear factor erythroid 2-related factor 2 (Mus musculus); assay: Activation of Nrf2 in mouse RAW264.7 cells assessed as upregulation of HO1 protein expression at 50 uM after 1 to 6 hr by Western blotting analysis; assay type: cell-based; conditions: TDE = time-dependent effect; how it was run: as §3
[10] = target: T1, Nuclear factor erythroid 2-related factor 2 (Mus musculus); assay: Activation of Nrf2 in mouse RAW264.7 cells assessed as upregulation of Hmox1 gene expression at 25 uM after 6 hrs by real-time PCR analysis relative to GAPDH mRNA expression; assay type: cell-based
How it was run: (§4)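 RAW264.7 cells treated 6 h in serum-free medium, 0.1% DMSO control. Total RNA (2 μg) reverse transcribed; TaqMan qPCR for Hmox1 and Gapdh, 40 cycles. Relative expression by 2^−ΔΔCT, normalized to Gapdh; mean ± SD of three experiments.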

[11] = target: T1, Nuclear factor erythroid 2-related factor 2 (Mus musculus); assay: Activation of Nrf2 in mouse RAW264.7 cells assessed as upregulation of Hmox1 gene expression at 10 to 50 uM after 6 hrs by real-time PCR analysis relative to GAPDH mRNA expression; assay type: cell-based; how it was run: as §4
RAW264.7 [12] = assay: Drug uptake in mouse RAW264.7 cells at 50 uM after 10 mins; assay type: ADME, cell-based; conditions: raw264.7, 10 min
How it was run: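 Cells given 50 μM for up to 6 h, then scraped, washed twice in PBS and sonicated in methanol with 5% acetic acid. Supernatant analysed by UPLC on a phenyl column (water/1% acetic acid/methanol to methanol gradient, 35 °C) with negative ESI-QqTOF MS. Contents expressed as nmol per 10⁶ cells.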

RAW264.7 [13] = assay: Cytotoxicity against mouse RAW264.7 cells assessed as decreased cell viability at 50 uM after 6 hrs by MTT assay; assay type: cell-based; conditions: raw264.7, 6 h
How it was run: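 Serum-starved RAW264.7 cells exposed 6 h at 10 or 50 μM; 0.1% DMSO control (100% viability), 1.5% Triton X-100 positive control. Cells washed and incubated 2 h at 37 °C with 0.5 mg/mL MTT in serum-free medium. Formazan dissolved in DMSO, A540 read, viability relative to DMSO-treated cells.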

RAW264.7 [14] = assay: Induction of ROS generation in mouse RAW264.7 cells at 10 to 50 uM after 2 hrs by flow cytometric analysis; assay type: functional, cell-based
How it was run: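 Serum-starved RAW264.7 cells treated 2 h at 10-50 μM; 100 μM TBHP for 30 min as positive control. Medium replaced, cells loaded with 10 μM carboxy-H₂DCFDA for 15 min at 37 °C. Flow cytometry (488 nm excitation, 525 nm emission, 10,000 events) gave percentage of cells with raised ROS; mean ± SD of three experiments.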

Activity [1]: inactive | Activity [2]: tde | Activity [3]: Active | Activity [4]: tde | Activity [5]: Active | Activity [6]: Active | fold change (FC) [7]: 1.3 | Activity [8]: Dose-dependent effect | Activity [9]: tde | fold change (FC) [10]: 4.8 | Activity [11]: Dose-dependent effect | Drug uptake (RAW264.7 [12]): 85%
SMILES: O=C(Oc1cc(O)c2c(c1)O[C@H](c1ccc(O)c(O)c1)[C@@H](O)C2=O)c1cc(O)c(O)c(O)c1
Activity (RAW264.7 [13]): 72% | Activity (RAW264.7 [14]): Active
